Measured values taken from ChEMBL document CHEMBL4406880, “Design, synthesis, and bioactivity of dihydropyrimidine derivatives as kinesin spindle protein inhibitors” (Bioorg Med Chem, 2019).

How the values were obtained:
Assay type in all cases: functional
RPMI-8226 = assay: Growth inhibition of human RPMI8226 cells incubated for 48 hrs by sulforhodamine B assay; conditions: RPMI-8226, 48 h
Outline: (§1)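 NCI-60 five-dose assay, SRB end-point, same culture conditions. Compound is tested at tenfold dilutions of 0.01, 0.1, 1, 10 and 100 µM for 48 h at 37 °C, with DMSO/PBS vehicle controls. Percentage growth at each concentration is taken against untreated cells and a time-zero plate. GI50 is 50% net growth decrease, TGI is total growth inhibition, and LC50 is 50% loss of initial cells.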

EKVX = assay: Growth inhibition of human EKVX cells incubated for 48 hrs by sulforhodamine B assay
Outline: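 NCI-60 five-dose mode: five tenfold dilutions (0.01, 0.1, 1, 10, 100 µM) are applied for 48 h to cells in RPMI 1640 with 5% FBS at 37 °C. Endpoint is TCA fixation with sulforhodamine B read at 515 nm. % growth comes from the 0 h and control absorbances. GI50 is the concentration giving a 50% reduction in net cell growth.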

NCI-H522 = assay: Growth inhibition of human NCI-H522 cells incubated for 48 hrs by sulforhodamine B assay; conditions: NCI-H522, 48 h
Outline: (§2)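 NCI-60 five-dose SRB assay in RPMI 1640 with 5% FBS, 37 °C, 5% CO2. Compound given at five tenfold dilutions, 0.01–100 µM, for 48 h. Adherent cells fixed with TCA, suspension cells with 16% final TCA. Bound SRB read at 515 nm and growth calculated against time-zero and untreated controls. GI50 taken from dose–response curves as the concentration giving a 50% decrease in net cell growth.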

Malme-3M [1] = assay: Growth inhibition of human MALME-3M cells incubated for 48 hrs by sulforhodamine B assay; outline: as §2
OVCAR-4 = assay: Growth inhibition of human OVCAR4 cells incubated for 48 hrs by sulforhodamine B assay; conditions: OVCAR-4, 48 h; outline: as §2
T47D = assay: Growth inhibition of human T47D cells incubated for 48 hrs by sulforhodamine B assay
Outline: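 NCI-60 five-dose SRB assay. Cells were exposed for 48 h to tenfold dilutions of 0.01, 0.1, 1, 10 and 100 µM, in RPMI 1640 with 5% FBS. Plates fixed with TCA at the time of drug addition served as the time-zero reference. GI50 is the concentration giving a 50% reduction in net growth. TGI is total growth inhibition. LC50 is a net 50% loss of the initial cells.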

SK-MEL-5 [2] = assay: Growth inhibition of human SK-MEL-5 cells assessed as cell viability at 100 uM incubated for 48 hrs by sulforhodamine B assay; conditions: SK-MEL-5, 48 h, read-out: Activity
SF-268 = assay: Growth inhibition of human SF268 cells assessed as cell viability at 100 uM incubated for 48 hrs by sulforhodamine B assay; conditions: SF-268, 48 h, read-out: Activity
SK-MEL-5 [3] = assay: Growth inhibition of human SK-MEL-5 cells assessed as cell viability at 1 uM incubated for 48 hrs by sulforhodamine B assay; conditions: SK-MEL-5, 48 h, read-out: Activity
NCI-H460 = assay: Growth inhibition of human NCI-H460 cells assessed as cell viability at 1 uM incubated for 48 hrs by sulforhodamine B assay; conditions: NCI-H460, 48 h, read-out: Activity
UACC-62 = assay: Growth inhibition of human UACC62 cells assessed as cell viability at 0.1 uM incubated for 48 hrs by sulforhodamine B assay; conditions: UACC-62, 48 h, read-out: Activity
UACC-257 = assay: Growth inhibition of human UACC257 cells assessed as cell viability at 0.1 uM incubated for 48 hrs by sulforhodamine B assay; conditions: UACC-257, 48 h, read-out: Activity
HL-60(TB) [4] = assay: Growth inhibition of human HL-60(TB) cells assessed as cell viability at 0.1 uM incubated for 48 hrs by sulforhodamine B assay; conditions: HL-60, 48 h, read-out: Activity; outline: as §1
CCRF-CEM = assay: Growth inhibition of human CCRF-CEM cells assessed as cell viability at 0.1 uM incubated for 48 hrs by sulforhodamine B assay; conditions: read-out: Activity
TK-10 = assay: Growth inhibition of human TK10 cells assessed as cell viability at 0.001 uM incubated for 48 hrs by sulforhodamine B assay relative to control; conditions: TK-10, 48 h, read-out: Activity
OVCAR-8 [5] = assay: Growth inhibition of human OVCAR8 cells assessed as cell viability at 0.001 uM incubated for 48 hrs by sulforhodamine B assay relative to control; conditions: OVCAR-8, 48 h, read-out: Activity
OVCAR-3 = assay: Growth inhibition of human OVCAR3 cells assessed as cell viability at 0.001 uM incubated for 48 hrs by sulforhodamine B assay relative to control; conditions: OVCAR-3, 48 h, read-out: Activity
SK-MEL-5 [6] = assay: Growth inhibition of human SK-MEL-5 cells assessed as cell viability at 0.001 uM incubated for 48 hrs by sulforhodamine B assay relative to control; conditions: SK-MEL-5, 48 h, read-out: Activity
Malme-3M [7] = assay: Growth inhibition of human MALME-3M cells assessed as cell viability at 0.001 uM incubated for 48 hrs by sulforhodamine B assay relative to control; conditions: read-out: Activity
U-251 = assay: Growth inhibition of human U251 cells assessed as cell viability at 0.001 uM incubated for 48 hrs by sulforhodamine B assay relative to control; conditions: U-251, 48 h, read-out: Activity
MOLT-4 = assay: Growth inhibition of human MOLT4 cells assessed as cell viability at 0.001 uM incubated for 48 hrs by sulforhodamine B assay relative to control; conditions: MOLT-4, 48 h, read-out: Activity
HL-60(TB) [8] = assay: Growth inhibition of human HL-60(TB) cells assessed as cell viability at 0.001 uM incubated for 48 hrs by sulforhodamine B assay relative to control; conditions: HL-60, 48 h, read-out: Activity
OVCAR-8 [9] = assay: Growth inhibition of human OVCAR8 cells assessed as cell viability at 100 uM incubated for 48 hrs by sulforhodamine B assay; conditions: OVCAR-8, 48 h, read-out: Activity
SN12C = assay: Growth inhibition of human SN12C cells assessed as cell viability at 100 uM incubated for 48 hrs by sulforhodamine B assay; conditions: read-out: Activity
[10] = read-out: LC50 (the source's name)
[11] = read-out: pLC50 (the source's name) (converted)

CC1=C(C(=O)OCc2ccccc2)C(c2ccc3c(c2)OCO3)n2c(nc3ccccc32)N1 (racemic)
CC50 (RPMI-8226; [10]): > 100 µM
TGI (RPMI-8226; read-out: TGI): > 100 µM
CC50 (RPMI-8226; [11]): > 100 µM
TGI (RPMI-8226; read-out: pTGI): > 100 µM
GI50 (EKVX; read-out: GI50): 0.69 µM
LC50 (EKVX; read-out: LC50): > 100 µM
TGI (EKVX; read-out: TGI): > 100 µM
GI50 (EKVX; read-out: pGI50 (converted)): 0.692 µM
LC50 (EKVX; read-out: pLC50 (converted)): > 100 µM
TGI (EKVX; read-out: pTGI): > 100 µM
GI50 (NCI-H522; read-out: GI50): 0.14 µM
CC50 (NCI-H522; [10]): > 100 µM
TGI (NCI-H522; read-out: TGI): 33.2 µM
GI50 (NCI-H522; read-out: pGI50 (converted)): 0.135 µM
CC50 (NCI-H522; [11]): > 100 µM
TGI (NCI-H522; read-out: pTGI (converted)): 33.1 µM
GI50 (Malme-3M [1]; read-out: GI50): 0.44 µM
LC50 (Malme-3M [1]; read-out: LC50): > 100 µM
TGI (Malme-3M [1]; read-out: TGI): > 100 µM
GI50 (Malme-3M [1]; read-out: pGI50 (converted)): 0.437 µM
LC50 (Malme-3M [1]; read-out: pLC50 (converted)): > 100 µM
TGI (Malme-3M [1]; read-out: pTGI): > 100 µM
GI50 (OVCAR-4; read-out: GI50): 13.3 µM
CC50 (OVCAR-4; [10]): > 100 µM
TGI (OVCAR-4; read-out: TGI): > 100 µM
GI50 (OVCAR-4; read-out: pGI50 (converted)): 13.2 µM
CC50 (OVCAR-4; [11]): > 100 µM
TGI (OVCAR-4; read-out: pTGI): > 100 µM
GI50 (T47D; read-out: GI50): 0.48 µM
CC50 (T47D; [10]): > 100 µM
TGI (T47D; read-out: TGI): > 100 µM
GI50 (T47D; read-out: pGI50 (converted)): 0.479 µM
CC50 (T47D; [11]): > 100 µM
TGI (T47D; read-out: pTGI): > 100 µM
viability at 100 µM (SK-MEL-5 [2]): 35%
viability at 100 µM (SF-268): 9%
viability at 1 µM (SK-MEL-5 [3]): 32%
viability at 1 µM (NCI-H460): 10%
viability at 0.1 µM (UACC-62): 80%
viability at 0.1 µM (UACC-257): 91%
viability at 0.1 µM (HL-60(TB) [4]): 97%
viability at 0.1 µM (CCRF-CEM): 98%
viability at 0.001 µM (TK-10): 92%
viability at 0.001 µM (OVCAR-8 [5]): 95%
viability at 0.001 µM (OVCAR-3): 95%
viability at 0.001 µM (SK-MEL-5 [6]): 98%
viability at 0.001 µM (Malme-3M [7]): 94%
viability at 0.001 µM (U-251): 94%
viability at 0.001 µM (MOLT-4): 96%
viability at 0.001 µM (HL-60(TB) [8]): 95%
viability at 100 µM (OVCAR-8 [9]): 14%
viability at 100 µM (SN12C): 25%
